ChEMBL document CHEMBL3734675, “Synthesis, antimycobacterial and antibacterial activity of fluoroquinolone derivatives containing an 3-alkoxyimino-4-(cyclopropylanimo)methylpyrrolidine moiety” (2015)
Values after ≈ are worked out from the molar mass of the structure shown.

How the values were obtained:
Type in all cases: functional
Klebsiella pneumoniae [1] = test: Antibacterial activity against Klebsiella pneumoniae 14-2 after 18 to 24 hrs by two-fold serial dilution method
How it was run: (§1)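 Twofold serial dilution in agar media against Gram-positive and Gram-negative strains. Plates incubated at 35 °C for 18–24 h. MIC read as the lowest compound concentration giving complete inhibition of bacterial growth.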

[2] = tested on: Mycobacterium tuberculosis; test: Antimycobacterial activity against Mycobacterium tuberculosis H37Rv ATCC 27294 incubated for 7 days by microplate Alamar Blue assay; conditions: H37Rv ATCC 27294, 168 h
How it was run: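 Fluorescence read-out. MIC is the lowest concentration that reduces fluorescence by at least 90% relative to the mean of replicate bacterium-only controls. Isoniazid and rifampicin were included as reference drugs.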

Pseudomonas aeruginosa [3] = test: Antibacterial activity against Pseudomonas aeruginosa 14-9 after 18 to 24 hrs by two-fold serial dilution method; how it was run: as §1
Pseudomonas aeruginosa [4] = test: Antibacterial activity against Pseudomonas aeruginosa 14-15 after 18 to 24 hrs by two-fold serial dilution method; how it was run: as §1
Enterococcus faecium [5] = test: Antibacterial activity against Enterococcus faecium 14-6 after 18 to 24 hrs by two-fold serial dilution method; how it was run: as §1
Staphylococcus aureus [6] = test: Antibacterial activity against Staphylococcus aureus CMCC 26003 after 18 to 24 hrs by two-fold serial dilution method; how it was run: as §1
Escherichia coli [7] = test: Antibacterial activity against extended-spectrum beta-lactamase producing Escherichia coli 14-1 after 18 to 24 hrs by two-fold serial dilution method; how it was run: as §1
Enterococcus faecium [8] = test: Antibacterial activity against Enterococcus faecium 14-2 after 18 to 24 hrs by two-fold serial dilution method; how it was run: as §1
[9] = tested on: Staphylococcus epidermidis; test: Antibacterial activity against methicillin-resistant Staphylococcus epidermidis 14-21 after 18 to 24 hrs by two-fold serial dilution method
How it was run: (§2)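 Agar media, standard twofold serial dilution. MIC is the lowest concentration giving complete inhibition of bacterial growth after incubation at 35 °C for 18–24 h. Ciprofloxacin and levofloxacin were run as comparators.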

Klebsiella pneumoniae [10] = test: Antibacterial activity against Klebsiella pneumoniae 14-1 after 18 to 24 hrs by two-fold serial dilution method; how it was run: as §1
Klebsiella pneumoniae [11] = test: Antibacterial activity against Klebsiella pneumoniae 14-3 after 18 to 24 hrs by two-fold serial dilution method; how it was run: as §1
Staphylococcus aureus [12] = test: Antibacterial activity against methicillin-sensitive Staphylococcus aureus 14-1 after 18 to 24 hrs by two-fold serial dilution method; how it was run: as §1
Escherichia coli [13] = test: Antibacterial activity against Escherichia coli 14-1 after 18 to 24 hrs by two-fold serial dilution method; how it was run: as §1
Enterococcus faecium [14] = test: Antibacterial activity against Enterococcus faecium 14-5 after 18 to 24 hrs by two-fold serial dilution method; how it was run: as §1
Staphylococcus aureus [15] = test: Antibacterial activity against methicillin-resistant Staphylococcus aureus 14-5 after 18 to 24 hrs by two-fold serial dilution method; how it was run: as §2
Escherichia coli [16] = test: Antibacterial activity against Escherichia coli 14-2 after 18 to 24 hrs by two-fold serial dilution method; how it was run: as §1
Streptococcus pneumoniae = test: Antibacterial activity against methicillin-resistant Streptococcus pneumoniae ATCC 19615 after 18 to 24 hrs by two-fold serial dilution method; how it was run: as §2
Staphylococcus aureus [17] = test: Antibacterial activity against methicillin-sensitive Staphylococcus aureus 14-3 after 18 to 24 hrs by two-fold serial dilution method; how it was run: as §1
Escherichia coli [18] = test: Antibacterial activity against Escherichia coli ATCC 25922 after 18 to 24 hrs by two-fold serial dilution method; how it was run: as §1
Staphylococcus aureus [19] = test: Antibacterial activity against methicillin-sensitive Staphylococcus aureus 14-4 after 18 to 24 hrs by two-fold serial dilution method; how it was run: as §1
Klebsiella pneumoniae [20] = test: Antibacterial activity against extended-spectrum beta-lactamase producing Klebsiella pneumoniae 14-19 after 18 to 24 hrs by two-fold serial dilution method; how it was run: as §1
Pseudomonas aeruginosa [21] = test: Antibacterial activity against Pseudomonas aeruginosa 14-16 after 18 to 24 hrs by two-fold serial dilution method; how it was run: as §1
[22] = tested on: Staphylococcus epidermidis; test: Antibacterial activity against methicillin-resistant Staphylococcus epidermidis 14-22 after 18 to 24 hrs by two-fold serial dilution method; how it was run: as §2
Pseudomonas aeruginosa [23] = test: Antibacterial activity against Pseudomonas aeruginosa 14-14 after 18 to 24 hrs by two-fold serial dilution method; how it was run: as §1
Pseudomonas aeruginosa [24] = test: Antibacterial activity against Pseudomonas aeruginosa ATCC 27853 after 18 to 24 hrs by two-fold serial dilution method; how it was run: as §1
Klebsiella pneumoniae [25] = test: Antibacterial activity against Klebsiella pneumoniae 14-4 after 18 to 24 hrs by two-fold serial dilution method; how it was run: as §1
Escherichia coli [26] = test: Antibacterial activity against extended-spectrum beta-lactamase producing Escherichia coli 14-2 after 18 to 24 hrs by two-fold serial dilution method; how it was run: as §1
[27] = tested on: Staphylococcus epidermidis; test: Antibacterial activity against methicillin-resistant Staphylococcus epidermidis 14-39 after 18 to 24 hrs by two-fold serial dilution method; how it was run: as §2
[28] = tested on: Staphylococcus epidermidis; test: Antibacterial activity against methicillin-sensitive Staphylococcus epidermidis 14-2 after 18 to 24 hrs by two-fold serial dilution method; how it was run: as §1
Staphylococcus aureus [29] = test: Antibacterial activity against methicillin-resistant Staphylococcus aureus 14-4 after 18 to 24 hrs by two-fold serial dilution method; how it was run: as §2
Enterococcus faecalis [30] = test: Antibacterial activity against Enterococcus faecalis 14-2 after 18 to 24 hrs by two-fold serial dilution method; how it was run: as §1
Enterococcus faecalis [31] = test: Antibacterial activity against Enterococcus faecalis 14-1 after 18 to 24 hrs by two-fold serial dilution method; how it was run: as §1
Klebsiella pneumoniae [32] = test: Antibacterial activity against extended-spectrum beta-lactamase producing Klebsiella pneumoniae 14-18 after 18 to 24 hrs by two-fold serial dilution method; how it was run: as §1
Klebsiella pneumoniae [33] = test: Antibacterial activity against extended-spectrum beta-lactamase producing Klebsiella pneumoniae 14-17 after 18 to 24 hrs by two-fold serial dilution method; how it was run: as §1
[34] = tested on: Staphylococcus epidermidis; test: Antibacterial activity against methicillin-resistant Staphylococcus epidermidis 14-37 after 18 to 24 hrs by two-fold serial dilution method; how it was run: as §2

Row | Compound | MIC (Klebsiella pneumoniae [1]) | MIC90 [2] | MIC (Pseudomonas aeruginosa [3]) | MIC (Pseudomonas aeruginosa [4]) | MIC (Enterococcus faecium [5]) | MIC (Staphylococcus aureus [6]) | MIC (Escherichia coli [7]) | MIC (Enterococcus faecium [8]) | MIC [9] | MIC (Klebsiella pneumoniae [10]) | MIC (Klebsiella pneumoniae [11]) | MIC (Staphylococcus aureus [12]) | MIC (Escherichia coli [13]) | MIC (Enterococcus faecium [14]) | MIC (Staphylococcus aureus [15]) | MIC (Escherichia coli [16]) | MIC (Streptococcus pneumoniae) | MIC (Staphylococcus aureus [17]) | MIC (Escherichia coli [18]) | MIC (Staphylococcus aureus [19]) | also measured
1 | CO/N=C1/CN(c2nc3c(cc2F)c(=O)c(C(=O)O)cn3[C@@H]2C[C@@H]2F)CC1CNC1CC1 (stereo not given in full) | 64 µg/mL (≈ 143 µM) | 1.25 µg/mL (≈ 2.79 µM) | 8 µg/mL (≈ 17.9 µM) | 64 µg/mL (≈ 143 µM) | 64 µg/mL (≈ 143 µM) | < 0.008 µg/mL | 16 µg/mL (≈ 35.8 µM) | 16 µg/mL (≈ 35.8 µM) | 32 µg/mL (≈ 71.5 µM) | 64 µg/mL (≈ 143 µM) | > 128 µg/mL | 8 µg/mL (≈ 17.9 µM) | > 128 µg/mL | 32 µg/mL (≈ 71.5 µM) | 8 µg/mL (≈ 17.9 µM) | > 128 µg/mL | 4 µg/mL (≈ 8.94 µM) | 8 µg/mL (≈ 17.9 µM) | 4 µg/mL (≈ 8.94 µM) | 16 µg/mL (≈ 35.8 µM) | MIC (Klebsiella pneumoniae [20]): 64 µg/mL (≈ 143 µM); MIC (Pseudomonas aeruginosa [21]): 32 µg/mL (≈ 71.5 µM); MIC [22]: 16 µg/mL (≈ 35.8 µM); MIC (Pseudomonas aeruginosa [23]): 32 µg/mL (≈ 71.5 µM); MIC (Pseudomonas aeruginosa [24]): 8 µg/mL (≈ 17.9 µM); MIC (Klebsiella pneumoniae [25]): > 128 µg/mL; MIC (Escherichia coli [26]): > 128 µg/mL; MIC [27]: 32 µg/mL (≈ 71.5 µM); MIC [28]: > 128 µg/mL; MIC (Staphylococcus aureus [29]): > 128 µg/mL; MIC (Enterococcus faecalis [30]): 0.5 µg/mL (≈ 1.12 µM); MIC (Enterococcus faecalis [31]): 128 µg/mL (≈ 286 µM); MIC (Klebsiella pneumoniae [32]): 32 µg/mL (≈ 71.5 µM); MIC (Klebsiella pneumoniae [33]): 32 µg/mL (≈ 71.5 µM); MIC [34]: 64 µg/mL (≈ 143 µM)
2 | CO/N=C1/CN(c2nc3c(cc2F)c(=O)c(C(=O)O)cn3C2CC2)CC1CNC1CC1 (stereo not given) | 128 µg/mL (≈ 298 µM) | 0.44 µg/mL (≈ 1.02 µM) | 8 µg/mL (≈ 18.6 µM) | 32 µg/mL (≈ 74.5 µM) | 32 µg/mL (≈ 74.5 µM) | < 0.008 µg/mL | 16 µg/mL (≈ 37.3 µM) | 32 µg/mL (≈ 74.5 µM) | 16 µg/mL (≈ 37.3 µM) | 128 µg/mL (≈ 298 µM) | 128 µg/mL (≈ 298 µM) | 8 µg/mL (≈ 18.6 µM) | > 128 µg/mL | 16 µg/mL (≈ 37.3 µM) | 8 µg/mL (≈ 18.6 µM) | > 128 µg/mL | 4 µg/mL (≈ 9.31 µM) | 4 µg/mL (≈ 9.31 µM) | 0.5 µg/mL (≈ 1.16 µM) | 8 µg/mL (≈ 18.6 µM) | MIC (Klebsiella pneumoniae [20]): 32 µg/mL (≈ 74.5 µM); MIC (Pseudomonas aeruginosa [21]): 32 µg/mL (≈ 74.5 µM); MIC [22]: 16 µg/mL (≈ 37.3 µM); MIC (Pseudomonas aeruginosa [23]): 32 µg/mL (≈ 74.5 µM); MIC (Pseudomonas aeruginosa [24]): 16 µg/mL (≈ 37.3 µM); MIC (Klebsiella pneumoniae [25]): > 128 µg/mL; MIC (Escherichia coli [26]): > 128 µg/mL; MIC [27]: 16 µg/mL (≈ 37.3 µM); MIC [28]: > 128 µg/mL; MIC (Staphylococcus aureus [29]): > 128 µg/mL; MIC (Enterococcus faecalis [30]): 0.5 µg/mL (≈ 1.16 µM); MIC (Enterococcus faecalis [31]): 64 µg/mL (≈ 149 µM); MIC (Klebsiella pneumoniae [32]): 16 µg/mL (≈ 37.3 µM); MIC (Klebsiella pneumoniae [33]): 16 µg/mL (≈ 37.3 µM); MIC [34]: 32 µg/mL (≈ 74.5 µM)
